Measured values from ChEMBL document CHEMBL1127809, “Pentamidine congeners. 2. 2-butene-bridged aromatic diamidines and diimidazolines as potential anti-Pneumocystis carinii pneumonia agents” (1994).
Several values for one entry are separate records, joined by “and”; a condition that tells them apart may be missing. Equal entries are not always repeated.

Assays:
Assay type in all cases: functional
[1] = species: Rattus norvegicus; assay: Anti-Pneumocystis carinii activity was measured as percentage of number of cysts counted per gram of lung tissue; parameters: concentration or dose not given beside the values
Method in brief: (§1)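 Immunosuppressed rats with PCP; compound given by daily iv injection over 2 weeks at 10 mg/kg/day, or at 5 or 1 mg/kg/day where shown. Saline is the negative control and pentamidine the positive control. Cysts are counted per gram of lung tissue and expressed as % of the saline-treated control ± SE (n rats). Significance is given as P vs saline or vs pentamidine.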

[2] = system: Rattus norvegicus; assay: In vivo anti-Pneumocystis carinii toxicity in rats administered intravenously at 10 mg/kg/day; 0 indicates no local, clinical, histologic toxicity
Method in brief: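 Host toxicity in immunosuppressed PCP rats dosed iv daily for 2 weeks. Animals were observed daily for health and well-being. Liver and kidney were examined by light microscopy for pathologic changes. Scoring: 0 = no local, clinical or histologic toxicity; 1+ = all survived, some local injection-site toxicity; 2+ = most survived, some severe distress, clinical toxicity and histopathology; 3+ = acute toxicity or decline with <50% deaths; 4+ = ≥50% deaths.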

[3] = species: Rattus norvegicus; assay: Anti- Pneumocystis carinii activity was measured as percentage of number of cysts counted per gram of lung tissue; method in brief: as §1
[4] = system: Rattus norvegicus; assay: Anti- Pneumocystis carinii activity was measured as percentage of number of cysts counted per gram of lung tissue at a dose of 10 mg/kg/day; method in brief: as §1
[5] = system: Rattus norvegicus; assay: Anti- Pneumocystis carinii activity was measured as percentage of number of cysts counted per gram of lung tissue at a dose of 5.0 mg/kg/day; method in brief: as §1
[6] = system: Rattus norvegicus; assay: Anti- Pneumocystis carinii activity was measured as percentage of number of cysts counted per gram of lung tissue at a dose of 1 mg/kg/day; method in brief: as §1

Compound | Control [1] | Toxicity ([2]; route intravenous) | Toxicity [2] | other results
Cl.Cl.N=C(N)c1ccc(OC/C=C/COc2ccc(C(=N)N)cc2)cc1 | 0.67% | 0 | – | –
COc1cc(C2=NCCN2)ccc1OC/C=C/COc1ccc(C2=NCCN2)cc1OC.Cl.Cl | 1.5% | – | Toxic | –
N=C(N)c1ccc(OCCCCCOc2ccc(C(=N)N)cc2)cc1 [PENTAMIDINE] | – | 2 | – | Control [3]: <5.31% and <4.95%
C(=C\COc1ccc(C2=NCCN2)cc1)/COc1ccc(C2=NCCN2)cc1.Cl.Cl | 1.22% | 0 | – | Control [4]: 1.38%; Control [5]: 5.61%; Control [6]: 39.6%
C(=C/COc1ccc(C2=NCCN2)cc1)/COc1ccc(C2=NCCN2)cc1.Cl.Cl | 1.22% | 0 | – | –
COc1cc(C(=N)N)ccc1OC/C=C\COc1ccc(C(=N)N)cc1OC.Cl.Cl | 21.4% | 0 | – | –
COc1cc(C(=N)N)ccc1OC/C=C/COc1ccc(C(=N)N)cc1OC.Cl | 35.5% | – | Local toxicity | –
Cl.Cl.N=C(N)c1ccc(OC/C=C\COc2ccc(C(=N)N)cc2)cc1 | 1.1% | 0 | – | –
COc1cc(C2=NCCN2)ccc1OC/C=C\COc1ccc(C2=NCCN2)cc1OC.Cl.Cl | 15.6% | – | Local toxicity | –
